One may read the Kd as the concentration at which binding is half-saturated.

From publication PMC3353655 (Journal of the American Chemical Society, 2012) come the findings set out here.

In one assay the test system is SrtA. Kind of assay: Inhibition of SrtA catalyzed cleavage of a peptide substrate. The class given is biochemical, Staphylococcus aureus. Particulars: peptide at a concentration of up to 1 mM; data not shown. A digest of the protocol: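 SrtA cleaved a peptide substrate; this reaction has a Km of 80 μM. The test compound was tested at concentrations up to 1 mM.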
The target of another assay is T1, Sortase B (SrtB) (Staphylococcus aureus, UniProt Q2FZE3).
T1 sequence (Q2FZE3 31-244 limits assumed): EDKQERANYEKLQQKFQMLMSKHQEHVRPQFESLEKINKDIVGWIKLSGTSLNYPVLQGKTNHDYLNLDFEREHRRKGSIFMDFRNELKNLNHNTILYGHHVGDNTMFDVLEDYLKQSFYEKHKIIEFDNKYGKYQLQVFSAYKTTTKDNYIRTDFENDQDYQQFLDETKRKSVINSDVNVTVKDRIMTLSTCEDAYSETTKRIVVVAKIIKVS
Kind of assay: Fluorescence polarization binding of fluorescein-labeled lantipeptides to SrtB. The essentials: (§1)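 Binding constants were measured by fluorescence polarization. Test compounds were synthetic lantipeptides labeled with 5-carboxyfluorescein, with a C-terminal polyethylene glycol tail added for solubility. Sortase B was run in the same format as Sortase A. Each data point is the average of at least three independent measurements.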
Background: Polarisation of emitted light reports the rotation of a fluorescent probe.

For a further assay, the target named is T2, Sortase A (SrtA) (Staphylococcus aureus, UniProt Q2FV99).
T2 sequence (Q2FV99 60-206 limits assumed): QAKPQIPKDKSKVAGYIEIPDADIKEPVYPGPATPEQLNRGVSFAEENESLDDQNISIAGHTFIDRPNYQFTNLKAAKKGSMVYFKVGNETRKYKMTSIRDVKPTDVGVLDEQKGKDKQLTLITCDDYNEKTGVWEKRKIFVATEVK
Kind of assay: Fluorescence polarization binding of fluorescein-labeled lantipeptides to SrtA. Conditions: SrtA binding compared with 2(2S,6R). A digest of the protocol:
as §1

`CC[C@H](C)[C@H](NC(=O)[C@H](CCCNC(=N)N)NC(=O)CNC(=O)[C@H](Cc1c[nH]c2ccccc12)NC(=O)[C@@H]1CSC[C@@H](NC(=O)[C@H](Cc2ccc(O)cc2)NC(=O)[C@H](Cc2c[nH]c3ccccc23)NC(=O)[C@H](CC(C)C)NC(=O)CNC(=O)[C@H](CCCNC(=N)N)NC(=O)c2ccc3c(c2)C(=O)OC32c3ccc(O)cc3Oc3cc(O)ccc32)C(=O)N[C@@H](CC(C)C)C(=O)N[C@@H](CO)C(=O)N1)C(=O)NCC(=O)N[C@@H](CCCNC(=N)N)C(=O)N[C@@H](CCCNC(=N)N)C(=O)NCCCOCCOCCOCCCNC(=O)CCC(=O)NCCCOCCOCCOCCCNC(=O)CCC(=O)NCCCOCCOCCOCCCNC(=O)CCC(=O)N[C@@H](C)C(=O)O` [2(2S,6R)]: the “inhibition of SrtA catalyzed cleavage of a peptide substrate” value in the assay with SrtA is given as “unable to inhibit”. For the same compound, the “affinity to SrtB (in words)” value on Sortase B (SrtB) (fluorescein-labeled peptide) is “no detectable affinity”. Moreover, the equilibrium dissociation constant (Kd) at Sortase B (SrtB) (read-out: Kd [μM], SrtB, SrtA was replaced by Sortase B (SrtB), 50 mM Tris HCl, 50 mM NaCl, 5 mM CaCl2, 1.2 mM TCEP, average of at least three independent measurements) was greater than 300 µM.

For `CC[C@H](C)[C@H](NC(=O)[C@H](CCCNC(=N)N)NC(=O)CNC(=O)[C@H](Cc1c[nH]c2ccccc12)NC(=O)[C@@H]1CSC[C@@H](NC(=O)[C@H](Cc2ccc(O)cc2)NC(=O)[C@H](Cc2c[nH]c3ccccc23)NC(=O)[C@H](CC(C)C)NC(=O)CNC(=O)[C@H](CCCNC(=N)N)NC(=O)c2ccc3c(c2)C(=O)OC32c3ccc(O)cc3Oc3cc(O)ccc32)C(=O)N[C@@H](CC(C)C)C(=O)N[C@@H]([C@@H](C)O)C(=O)N1)C(=O)NCC(=O)N[C@@H](CCCNC(=N)N)C(=O)N[C@@H](CCCNC(=N)N)C(=O)NCCCOCCOCCOCCCNC(=O)CCC(=O)NCCCOCCOCCOCCCNC(=O)CCC(=O)NCCCOCCOCCOCCCNC(=O)CCC(=O)N[C@@H](C)C(=O)O` [6(2S,6R)], on Sortase A (SrtA), the “fold weaker binder than 2(2S,6R)” value turned out to be 10 fold.
